# Only some compounds are listed: those with a hit (about 4.2% of all), similar ones and a draw of the others.
# SENP1 inh – SENP1 (human) catalytic domain inhibition; Q9P0U3; recombinant SENP1 catalytic domain, CyPet-SUMO1-YPet FRET cleavage; inhibition, % at 10 µM; hit rate 0.21% among 360,000;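 active = inhibition at least 30% at 10 µM, raw YFP signal under a set limit, fluorescence ratio 0.5 to 1.5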;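 also: 0% = enzyme with DMSO and 100% = no enzyme wells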
# Target sequence (Q9P0U3 419-644 limits assumed): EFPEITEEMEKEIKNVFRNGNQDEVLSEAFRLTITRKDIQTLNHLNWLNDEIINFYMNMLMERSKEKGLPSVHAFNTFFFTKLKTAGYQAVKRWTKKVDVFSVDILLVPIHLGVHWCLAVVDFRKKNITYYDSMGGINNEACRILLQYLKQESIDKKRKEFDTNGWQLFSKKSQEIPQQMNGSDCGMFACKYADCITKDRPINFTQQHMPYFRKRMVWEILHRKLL
#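 Material: hSENP1 catalytic domain, recombinant; medium: Tris pH 8 with BME, BSA, NP40 and catalase; compound: single concentration of 10 µM compound, 0.5% DMSO final; technique: FRET read of cyan and yellow fluorescence; timing: 50 min enzyme reaction, room temperature, light-protected; reagent: SFCypet-SUMO1-SFYpet substrate at 25 nM; control set: no-enzyme low, enzyme-DMSO high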
# HDAC3 inh – human HDAC3 inhibition; recombinant HDAC3, fluorogenic peptide/trypsin coupled, fluorescence; AID 2718; inhibition, % at 8.3 µM; hit rate 0.15% among 320,000; O15379; in the data active = inhibition above about 26%, passing the limit was not always enough
# AHR activator – activates the human aryl hydrocarbon receptor; AHR-responsive luciferase reporter cells, luminescence; hit rate 2.5% among 320,000; P35869; activation, % at 5 µM; AID 2796; in the data active = activation above about 47%;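 also: 0% = vehicle wells and 100% = reference agonist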
# CTSL1 counter-1 – blocks F. hepatica cathepsin L1 in PFM18AAP counter-screen. recombinant F. hepatica cathepsin L1, Z-Leu-Arg-MCA fluorescence. AID 1906. hit rate 0.49% among 300,000. inhibition, % at 5.96 µM;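 active = inhibition above the mean of all tested compounds plus 3 SD, set per screening campaign, cut at about 17% in these data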;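 also: 0% = plate median of test compound wells and 100% = 1 µM Z-Phe-Ala-diazomethylketone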
# PfM18AAP inh-1 – PfM18AAP enzyme inhibition; hit rate 1.2% among 290,000; AID 1822; recombinant PfM18AAP, H-Glu-NHMec fluorogenic cleavage; inhibition, % at 7.35 µM;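 active = inhibition above the campaign mean inhibition over all tested compounds plus 3 SD, cut at about 28% in these data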;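 also: 0% = plate median of test compound wells and 100% = 2 mM ZnCl2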
# FXN GAA850 act – increases GAA850 frataxin promoter reporter activity. HEK293 lucGAA850 FXN promoter luciferase reporter, 24 h; percent of 10 µM SAHA response. activation, % at 6 µM. hit rate 0.56% among 360,000;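 active = activation above the average of all compounds screened plus 3 SD, cutoff fixed separately per campaign, cut at about 7.5% in these data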;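 also: 0% = DMSO wells and 100% = 10 µM SAHA wells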
# PfM18AAP inh-2 – confirmation of Plasmodium falciparum M18 aspartyl aminopeptidase inhibitors | inhibition, % at 7.35 µM | AID 2170 | recombinant PfM18AAP, H-Glu-NHMec fluorogenic cleavage | shares compounds with PfM18AAP inh-1 | hit rate 28% among 2,400;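 active = mean inhibition over replicate wells above the hit cutoff set for the earlier primary screen, cut at about 29% in these data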;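 also: 0% = median of test compound wells and 100% = 2 mM ZnCl2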
# CTSL1 counter-2 – Cathepsin L (human) inhibition, confirmation. shares compounds with PfM18AAP inh-1. purified cathepsin L1, Z-Leu-Arg-MCA fluorescence. inhibition, % at 5.96 µM. 2,400 tested, under 10 active;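 active = average inhibition across replicates above the hit cutoff set in the earlier primary screen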;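 also: 0% = median of test compound wells and 100% = Z-Phe-Ala-diazomethylketone 1 µM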
# AHR act confirm – confirmation of human aryl hydrocarbon receptor activators. shares compounds with AHR activator. human cells, AHR-responsive luciferase reporter, luminescence. activation, % at 9 µM. hit rate 87% among 2,300; in the data active = activation above about 49%;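 also: HepG2 hepatoma cells carrying a DRE-driven firefly luciferase reporter; 0% = vehicle wells and 100% = reference agonist wells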
# PXR counter – counter-screen for AHR activators: human PXR activators; activation, % at 11.6 µM; hit rate 88% among 2,300; shares compounds with AHR activator; cell-based PXR reporter, luciferase luminescence; in the data active = activation above about 11%;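 also: human hepatoma DPX-2 cells expressing full-length human PXR; 0% = DMSO and 100% = reference agonist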
# Target sequence (O75469 whole entry, looked up): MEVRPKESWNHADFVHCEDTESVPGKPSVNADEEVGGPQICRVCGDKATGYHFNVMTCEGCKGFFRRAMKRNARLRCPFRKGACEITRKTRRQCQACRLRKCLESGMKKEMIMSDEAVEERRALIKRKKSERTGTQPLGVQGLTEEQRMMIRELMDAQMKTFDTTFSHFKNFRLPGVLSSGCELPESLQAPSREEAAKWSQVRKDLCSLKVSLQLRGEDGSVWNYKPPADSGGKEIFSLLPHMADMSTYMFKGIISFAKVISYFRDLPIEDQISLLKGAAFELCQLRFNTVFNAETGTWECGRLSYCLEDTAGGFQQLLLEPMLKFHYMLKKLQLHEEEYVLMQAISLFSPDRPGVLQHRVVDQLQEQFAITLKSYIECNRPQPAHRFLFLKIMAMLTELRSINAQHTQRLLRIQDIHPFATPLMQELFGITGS
# GAA30 FXN cntr – activates GAA30 frataxin promoter, counter-screen for GAA850 activators. shares compounds with FXN GAA850 act. HEK293 lucGAA30 FXN promoter luciferase, 24 h; DMSO = 0%, 5 µM ipriflavone = 100%. activation, % at 6 µM. hit rate 66% among 1,900;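 active = mean activation above the mean of solvent-only control wells plus 3 SD, cut at about 22% in these data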;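 also: counterscreen of GAA850 promoter hits where activity marks nonselective or luminescence artifacts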
# GAA850 confirm – GAA850 FXN promoter activation confirmation | shares compounds with FXN GAA850 act | HEK293 lucGAA850 FXN promoter luciferase reporter, 24 h; 100% = activation by SAHA | activation, % at 6 µM | hit rate 86% among 1,900;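 active = mean activation above a set limit taken from the primary screen, cut at about 8% in these data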;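 also: 0% = DMSO wells and 100% = 10 µM SAHA wells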
# * = called active by the depositor; / = not tested or not shown.
SMILES,SENP1 inh,HDAC3 inh,AHR activator,CTSL1 counter-1,PfM18AAP inh-1,FXN GAA850 act,PfM18AAP inh-2,CTSL1 counter-2,others
Cc1[nH]c2ccc(OC(F)(F)F)cc2c1CCNCc1ccc(Cl)cc1,-2.1,6.5,/,/,2.3,13.2*,/,/,GAA30 FXN cntr=9.7;GAA850 confirm=8.9*
COc1cc2c(cc1OC)C13CCN4CC5=CCOC6CC(=O)N2C1C6C5CC43 (stereo not given) (tested in a mixture with another compound),0.1,0.1,4.0,-3.0,3.6,0.8,/,/,
Cc1ccc(N)cc1Cl,0.6,/,/,/,/,-0.3,/,/,
Cc1nc2ccc(Cl)cc2c(=O)n1-c1ccc([N+](=O)[O-])cc1,1.0,-0.8,140.2*,-2.1,-6.8,-0.1,/,/,AHR act confirm=3.9;PXR counter=11.4*
Cc1cc(/C=C2/C(=O)NC(=O)N(c3ccc(Br)cc3)C2=O)c(C)n1C,-4.8,3.8,26.1,-3.1,-1.7,1.7,/,/,
Cc1cc(/C=C2\C(=O)NC(=O)N(c3cccc(F)c3)C2=O)c(C)n1-c1cc(C(=O)O)cc(C(=O)O)c1,-9.4,-1.1,3.8,0.1,19.2,0.8,/,/,
O=C1CN=C(c2ccc(Br)cc2)c2oc3ccccc3c2N1,-3.8,1.5,82.4*,0.0,-9.2,5.7,/,/,AHR act confirm=107.8*;PXR counter=29.0*
C=CCN1CCc2cccc3c2[C@H]1Cc1ccc(O)c(O)c1-3,-10.0,-0.9,2.0,-2.6,62.0*,2.2,56.4*,-5.3,
Cc1nc2cc([N+](=O)[O-])ccc2c(=O)n1-c1ccc(Br)cc1,1.2,-1.0,87.2*,1.3,-2.9,1.2,/,/,AHR act confirm=34.5;PXR counter=11.4*
C[C@H]1COc2cc(N3CCN(C)CC3)ccc2S(=O)(=O)N1,0.3,/,/,/,/,/,/,/,
C=CCN1C(=O)NC(=O)/C(=C\c2ccc(-c3ccccc3[N+](=O)[O-])o2)C1=O,0.4,1.2,10.1,4.3,10.2,3.5,/,/,
Cc1cnc(-n2c(=S)[nH]c3ccccc3c2=O)s1,1.3,0.6,124.7*,/,/,2.4,/,/,AHR act confirm=137.5*;PXR counter=19.5*
Oc1ccc(/C=N/NP(=S)(c2ccccc2)c2ccccc2)c(O)c1O,0.9,8.4,2.7,-3.2,33.2*,0.2,-23.9,3.7,
C=C1C(O)(c2ccccc2)C2CC[N+]1(C)CC2 (stereo not given),1.6,-1.6,-2.1,-0.8,-7.9,1.4,/,/,
O=C1CC2OCC=C3CN4CCC56c7ccccc7N1C5C2C3CC46O (stereo not given),-10.2,/,/,/,/,-3.1,/,/,
COC(=O)Cn1cc(C=C2C(=O)NC(=O)NC2=O)c2ccccc21,0.8,9.3,16.2,-6.2,48.6*,4.0,30.0*,-7.3,
CC1=C(C(=O)O)N2C(=O)C(NC(=O)Cc3ccccc3)C2SC1 (stereo not given),4.5,1.2,-0.5,-0.1,47.8*,-0.4,-16.8,-0.8,
C(=NN1CCCCCC1)c1c[nH]c2ccccc12,-12.5,/,/,/,/,0.5,/,/,
CC1=C[C@@H]2c3cccc4[nH]cc(c34)C[C@H]2N(C)C1,-30.0,-10.0,7.9,3.1,48.5*,0.0,-11.9,-1.4,
COc1cc2c(cc1OC)-c1c(OC)c(OC)cc3c1C(C2)N(C)CC3 (stereo not given),24.0,-6.2,3.0,3.2,18.0,2.7,/,/,
CN(Cc1ccccc1)C(=C(Cl)Cl)/C(=C1/NCCN1Cc1ccc(Cl)nc1)[N+](=O)[O-],-3.4,2.4,0.8,-0.3,3.2,0.8,/,/,
O=C1NC(=O)N(Cc2ccco2)C(=O)/C1=C/c1ccc(-c2cccc([N+](=O)[O-])c2)o1,0.3,14.7,5.1,-1.6,33.9*,2.6,-101.1,-6.0,
N/C(=N\N=C\c1ccc(O)cc1O)N[N+](=O)[O-],-27.0,5.4,0.8,5.7,43.6*,0.1,64.7*,3.7,
O=C1/C(=C/c2ccc3c(c2)OCO3)N2CCC1CC2,2.0,5.1,7.5,3.9,1.6,0.8,/,/,
CCn1cc(C=C2C(=O)NC(=O)NC2=O)c2ccccc21,1.0,4.3,3.2,-5.0,42.4*,1.6,38.3*,-0.2,
SMILES,SENP1 inh,HDAC3 inh,AHR activator,CTSL1 counter-1,PfM18AAP inh-1,FXN GAA850 act,PfM18AAP inh-2,CTSL1 counter-2,others
Cc1cc(N=Nc2ccccc2C)ccc1N,2.4,5.3,80.4*,1.0,/,/,/,/,AHR act confirm=129.6*;PXR counter=11.6*
Cc1cc(/C=C2\C(=O)NC(=O)N(c3ccc(Br)cc3)C2=O)c(C)n1-c1cc(C(=O)O)cc(C(=O)O)c1,-36.8,-1.9,-1.2,3.5,35.0*,0.4,-1.5,-6.3,
CN1CCN(c2ccc([N+](=O)[O-])c(NCC3CCCO3)c2)CC1 (stereo not given),-0.3,5.0,12.2,-0.9,4.4,1.0,/,/,
COC(=O)C1=C(c2cccc(OC)c2OC)C[C@@H]2CC[C@H]1N2C(=O)NCc1ccco1,0.5,-6.4,-2.3,-0.9,/,0.1,/,/,
Brc1ccc2[nH]cc(/C=N/N3CCCCC3)c2c1,-0.2,10.8,83.1*,16.3,-0.2,1.3,/,/,AHR act confirm=33.3;PXR counter=21.7*
NP(=O)(OCCCCc1ccccc1)Oc1ccccc1Cl (stereo not given),2.2,6.2,0.6,-4.0,-2.0,-1.0,/,/,
Cc1cccc(NP(=O)(Oc2ccccc2F)Oc2ccccc2F)c1,2.6,19.6,0.6,3.2,2.6,-0.6,/,/,
CCCCOP(=O)(OCCCC)/C(C#N)=C(/C)O,1.1,8.2,-1.1,-1.7,-4.3,1.1,/,/,
CN1OC[C@@H]2CN[C@H](c3ccccc3Br)C[C@@H]21,0.5,/,/,/,/,2.2,/,/,
CN1CCC2(CC1)C(C#N)=C(N)NC(S)=C2C#N,-30.7,-1.1,3.4,-1.3,13.0,-1.1,/,/,
O=C1/C(=C\c2cc3c(cc2Br)OCO3)N2CCC1CC2,2.6,1.3,11.6,6.2,36.6*,0.5,-40.5,7.4,
Oc1ccc(/C=N/NP(=S)(c2ccccc2)c2ccccc2)cc1O,2.1,13.9,0.4,0.8,38.0*,1.9,0.9,0.3,
C=CCN1CC[C@]23c4c5ccc(O)c4OC2[C@H](O)CC[C@@]3(O)[C@H]1C5 (stereo not given in full),-1.9,/,0.4,/,/,-1.6,/,/,

# High-throughput results: PubChem, several laboratories
